Measurements published in ChEMBL document CHEMBL1157279, “8-methyl-pyridoxatin: A novel N-hydroxy pyridone from fungus OS-F61800 that induces erythropoietin in human cells” (1999).
The source made the active and inactive calls. No cut-off for these calls is given here.

What was measured:
[1] = Cytotoxicity against human Hep3B cells after 48 hrs by MTT assay; type: functional, Hep 3B2
Summary of the method: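 Hep3B epo-3 cells, 48 h exposure, standard MTT assay; value is concentration giving 90% inhibition (IC90).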

Hep 3B2 [2] = test: Induction of erythropoietin gene expression in human Hep3B cells assessed as concentration resulting in five fold induction by luciferase reporter assay relative to control; type: functional
Summary of the method: (§1)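 Hep3B epo-3 cells carrying an EPO-luciferase reporter; compounds tested at 0.1 to 30 µM, in triplicate in at least three experiments. Read-out is the ratio of light units with compound to a 0.5% DMSO vehicle control. TIR5x is the concentration giving fivefold induction; TIRmax is the minimum concentration giving maximum-fold induction. 10 µM CoCl2 served as positive control.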

Hep 3B2 [3] = test: Induction of erythropoietin protein expression in human Hep3B cells assessed per ml of protein at 10 uM by ELISA relative to control; type: functional
Summary of the method: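 Hep3B epo-3 cells incubated 24 h with compound at a single 10 µM; native EPO secreted into culture measured by human EPO ELISA kit, in mU/mL culture, against a 0.5% DMSO vehicle control; 10 µM CoCl2 as positive control.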

Hep 3B2 [4] = test: Induction of erythropoietin gene expression in human Hep3B cells assessed as concentration resulting in maximum fold induction by luciferase reporter assay relative to control; type: functional; summary of the method: as §1

**Q.** Which IC90 [1] does the source give for `C=C[C@]1(C)C[C@H](C)C[C@H](C)[C@H]1c1c(O)ccn(O)c1=O` here?
**A.** The IC90 was > 20 µM.

**Q.** And the Activity (Hep 3B2 [2])?
**A.** Its Activity is 0.3 µM.

**Q.** What about the Activity (Hep 3B2 [3]) of the same compound?
**A.** The Activity was 120 mU/mL.

**Q.** And the Activity (Hep 3B2 [4])?
**A.** The Activity was 0.7 µM.

**Q.** Which Activity (Hep 3B2 [2]) does the source give for `C=C[C@]1(C)C[C@H](C)C[C@H](C)[C@H]1c1c(OC)ccn(OC)c1=O` here?
**A.** The Activity was “inactive”.

**Q.** What about the Activity (Hep 3B2 [4]) of the same compound?
**A.** The Activity was “inactive”.

**Q.** Which results are given for `Cc1cc(C2CCCCC2)n(O)c(=O)c1.NCCO` [CICLOPIROX OLAMINE]?
**A.** IC90 [1]: > 20 µM; Activity (Hep 3B2 [2]): 3 µM; Activity (Hep 3B2 [3]): 99 mU/mL; Activity (Hep 3B2 [4]): 15 µM
